Data published in paper PMC6684259 (Current biology : CB, 2019).

Tests used:
Eg5 (kinesin-5) [1] = molecular target: T1, Eg5 (kinesin-5) (Xenopus laevis, UniProt P28025); assay: microtubule shrinkage assay with purified Eg5M in AMPPNP; assay type: biochemical
T1 sequence (P28025 1-368): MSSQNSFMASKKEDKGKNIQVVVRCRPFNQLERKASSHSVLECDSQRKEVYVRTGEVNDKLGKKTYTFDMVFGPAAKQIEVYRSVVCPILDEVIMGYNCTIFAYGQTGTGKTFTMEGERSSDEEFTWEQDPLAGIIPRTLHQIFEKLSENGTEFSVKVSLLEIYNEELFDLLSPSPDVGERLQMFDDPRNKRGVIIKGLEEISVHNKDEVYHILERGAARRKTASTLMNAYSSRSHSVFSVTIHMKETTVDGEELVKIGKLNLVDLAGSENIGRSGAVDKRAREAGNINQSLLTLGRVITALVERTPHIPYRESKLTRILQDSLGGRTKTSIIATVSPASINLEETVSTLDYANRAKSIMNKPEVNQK

Eg5 (kinesin-5) [2] = molecular target: T1, Eg5 (kinesin-5); assay: microtubule shrinkage assay with purified Eg5M plus inhibitor; assay type: biochemical
In short: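 Shrinkage run in BRB80 with oxygen scavenger and 0.2 mg/mL casein. Microtubules are grown from Cy5/biotin GMPCPP seeds with TMR-labeled bovine brain tubulin, 5 mM Mg-ATP and 2 mM Mg-GTP, ±His-purified motor (E. coli-expressed), for 20 min at 37°C. Catastrophe is triggered by flowing in 22°C tubulin-free buffer holding the same motor concentration. Shrinkage velocities come from tracked ends imaged on stage.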

Row | SMILES | microtubule shrinkage assay with purified Eg5M in AMPPNP (TIRF) (Eg5 (kinesin-5) [1]) | microtubule shrinkage assay with purified Eg5M plus inhibitor (TIRF) (Eg5 (kinesin-5) [2])
1 | Nc1ncnc2c1ncn2[C@@H]1O[C@H](CO[P@](=O)(O)O[P@](=O)(O)NP(=O)(O)O)[C@@H](O)[C@H]1O [AMPPNP] | 0.5 nm/s | 
2 | CC(C)(C)c1ccc2cc(C#N)c(C#N)cc2c1 [BRD9876] |  | 0.2 nm/s
